According to the M2OR odorant receptor database:
Numbering of substitutions follows the chain as printed.

Legend:
Details in all cases: stereoisomer not certain
[1] = target: T1, OR5K3 (Homo sapiens) (UniProt A6NET4)
T1 sequence (whole entry): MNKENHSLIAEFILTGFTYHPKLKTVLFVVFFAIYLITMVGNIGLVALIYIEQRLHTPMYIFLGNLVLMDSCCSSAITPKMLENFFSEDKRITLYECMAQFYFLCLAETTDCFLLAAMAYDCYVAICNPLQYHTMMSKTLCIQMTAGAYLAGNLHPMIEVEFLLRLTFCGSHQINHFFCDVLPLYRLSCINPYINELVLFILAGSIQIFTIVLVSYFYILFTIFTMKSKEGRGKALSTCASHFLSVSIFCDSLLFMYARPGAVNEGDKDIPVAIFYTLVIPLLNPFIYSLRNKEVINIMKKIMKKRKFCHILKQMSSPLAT
Procedure, shortened: (§1)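 Values were gathered from published papers (main text and supplementary material), with extra details requested from the original authors when needed, and checked for typos and inconsistencies. Each receptor–molecule pair is called responsive (active) if the original authors judged the measured signal statistically different from baseline, and non-responsive (inactive) otherwise. Assay methods varied by source, often transient mammalian cell-line luciferase assays. Recorded details include cell line, G-protein, co-transfected protein and tags.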

[2] = target: T2, OR5K4 (Homo sapiens) (UniProt A6NMS3)
T2 sequence (whole entry): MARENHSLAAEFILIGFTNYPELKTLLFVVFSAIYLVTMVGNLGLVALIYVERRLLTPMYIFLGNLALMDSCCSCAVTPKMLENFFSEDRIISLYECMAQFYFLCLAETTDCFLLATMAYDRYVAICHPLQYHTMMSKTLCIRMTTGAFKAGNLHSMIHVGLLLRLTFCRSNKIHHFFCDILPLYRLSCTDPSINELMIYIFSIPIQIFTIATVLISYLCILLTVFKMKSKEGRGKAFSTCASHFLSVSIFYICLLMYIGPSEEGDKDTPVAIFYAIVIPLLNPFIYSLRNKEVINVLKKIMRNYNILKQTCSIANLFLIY
Procedure, shortened: as §1

[3] = target: T3, OR5L1 (Homo sapiens) (UniProt Q8NGL2)
T3 sequence (whole entry): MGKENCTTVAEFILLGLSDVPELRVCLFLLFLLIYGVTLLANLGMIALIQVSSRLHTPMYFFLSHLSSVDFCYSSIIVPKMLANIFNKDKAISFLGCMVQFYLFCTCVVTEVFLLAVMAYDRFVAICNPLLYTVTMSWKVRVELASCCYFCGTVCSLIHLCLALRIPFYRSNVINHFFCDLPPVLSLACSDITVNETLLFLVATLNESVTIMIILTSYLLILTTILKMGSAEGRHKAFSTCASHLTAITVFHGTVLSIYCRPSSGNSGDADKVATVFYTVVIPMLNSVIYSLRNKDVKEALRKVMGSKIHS
Procedure, shortened: as §1

[4] = target: T4, OR5L2 (Homo sapiens) (UniProt Q8NGL0)
T4 sequence (whole entry): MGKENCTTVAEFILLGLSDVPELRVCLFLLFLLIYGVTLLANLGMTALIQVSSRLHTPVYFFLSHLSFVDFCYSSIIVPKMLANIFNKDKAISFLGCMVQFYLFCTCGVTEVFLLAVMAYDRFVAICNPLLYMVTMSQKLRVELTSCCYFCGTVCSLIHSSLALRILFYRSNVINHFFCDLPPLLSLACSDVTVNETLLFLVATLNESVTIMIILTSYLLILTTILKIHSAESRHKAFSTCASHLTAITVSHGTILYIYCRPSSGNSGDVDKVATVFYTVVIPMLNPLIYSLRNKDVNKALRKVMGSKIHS
Procedure, shortened: as §1

[5] = target: T5, OR5M1 (Homo sapiens) (UniProt Q8NGP8)
T5 sequence (whole entry): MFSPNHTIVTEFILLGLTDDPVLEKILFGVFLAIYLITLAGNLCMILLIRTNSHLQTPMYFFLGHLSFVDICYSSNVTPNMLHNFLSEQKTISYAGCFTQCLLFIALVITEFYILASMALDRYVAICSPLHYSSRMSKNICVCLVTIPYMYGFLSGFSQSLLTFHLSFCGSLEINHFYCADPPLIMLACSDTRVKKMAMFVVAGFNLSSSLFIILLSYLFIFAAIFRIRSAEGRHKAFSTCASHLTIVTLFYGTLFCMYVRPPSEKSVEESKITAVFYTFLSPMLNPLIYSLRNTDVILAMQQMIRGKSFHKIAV
Procedure, shortened: as §1

[6] = target: T6, OR5M10 (Homo sapiens) (UniProt Q6IEU7)
T6 sequence (whole entry): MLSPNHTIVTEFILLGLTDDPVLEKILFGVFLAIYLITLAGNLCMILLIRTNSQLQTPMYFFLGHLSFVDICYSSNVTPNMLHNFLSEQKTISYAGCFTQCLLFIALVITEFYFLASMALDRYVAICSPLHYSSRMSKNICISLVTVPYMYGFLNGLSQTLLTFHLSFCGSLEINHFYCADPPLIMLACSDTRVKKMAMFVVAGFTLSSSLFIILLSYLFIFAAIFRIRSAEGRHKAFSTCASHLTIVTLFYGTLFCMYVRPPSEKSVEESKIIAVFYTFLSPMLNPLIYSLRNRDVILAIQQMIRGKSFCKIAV
Procedure, shortened: as §1

[7] = target: T7, OR5M11 (Homo sapiens) (UniProt Q96RB7)
T7 sequence (whole entry): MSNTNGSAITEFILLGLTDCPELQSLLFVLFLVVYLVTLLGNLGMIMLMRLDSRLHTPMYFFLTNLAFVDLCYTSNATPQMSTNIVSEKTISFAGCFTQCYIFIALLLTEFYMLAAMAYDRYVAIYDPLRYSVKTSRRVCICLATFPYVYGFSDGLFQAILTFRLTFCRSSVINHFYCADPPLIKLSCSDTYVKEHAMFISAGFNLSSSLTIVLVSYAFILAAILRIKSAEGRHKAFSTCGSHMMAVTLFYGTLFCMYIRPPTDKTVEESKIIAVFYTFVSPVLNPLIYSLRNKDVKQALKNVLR
Procedure, shortened: as §1

[8] = target: T8, OR5M3 (Homo sapiens) (UniProt Q8NGP4)
T8 sequence (whole entry): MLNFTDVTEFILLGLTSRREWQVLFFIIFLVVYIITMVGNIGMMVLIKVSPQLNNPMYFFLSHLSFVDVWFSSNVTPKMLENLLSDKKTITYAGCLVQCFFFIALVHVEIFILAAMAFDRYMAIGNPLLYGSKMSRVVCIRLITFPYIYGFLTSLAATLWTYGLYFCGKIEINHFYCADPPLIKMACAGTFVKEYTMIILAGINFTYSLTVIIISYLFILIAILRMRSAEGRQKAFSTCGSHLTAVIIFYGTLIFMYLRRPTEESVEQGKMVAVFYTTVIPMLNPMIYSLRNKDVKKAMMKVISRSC
Procedure, shortened: as §1

[9] = target: T9, OR5M8 (Homo sapiens) (UniProt Q8NGP6)
T9 sequence (whole entry): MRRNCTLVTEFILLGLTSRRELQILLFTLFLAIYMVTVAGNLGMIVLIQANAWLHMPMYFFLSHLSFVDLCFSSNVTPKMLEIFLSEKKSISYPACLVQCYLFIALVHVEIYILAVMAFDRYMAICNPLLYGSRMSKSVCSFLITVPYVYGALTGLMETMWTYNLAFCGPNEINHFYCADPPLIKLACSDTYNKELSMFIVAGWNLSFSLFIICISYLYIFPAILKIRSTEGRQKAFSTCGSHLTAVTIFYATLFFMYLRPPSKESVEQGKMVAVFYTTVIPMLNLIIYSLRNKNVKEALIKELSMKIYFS
Procedure, shortened: as §1

[10] = target: T10, OR5M9 (Homo sapiens) (UniProt Q8NGP3)
T10 sequence (whole entry): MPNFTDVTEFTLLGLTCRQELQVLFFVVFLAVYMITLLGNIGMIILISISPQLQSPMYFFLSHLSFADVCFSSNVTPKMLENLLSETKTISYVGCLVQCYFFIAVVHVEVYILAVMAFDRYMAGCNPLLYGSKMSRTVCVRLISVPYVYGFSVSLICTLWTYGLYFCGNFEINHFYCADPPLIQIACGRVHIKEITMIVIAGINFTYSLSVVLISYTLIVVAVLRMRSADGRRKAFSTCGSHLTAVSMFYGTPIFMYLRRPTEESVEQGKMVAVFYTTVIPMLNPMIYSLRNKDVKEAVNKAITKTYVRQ
Procedure, shortened: as §1

[11] = target: T11, OR5P2 (Homo sapiens) (UniProt Q8WZ92)
T11 sequence (whole entry): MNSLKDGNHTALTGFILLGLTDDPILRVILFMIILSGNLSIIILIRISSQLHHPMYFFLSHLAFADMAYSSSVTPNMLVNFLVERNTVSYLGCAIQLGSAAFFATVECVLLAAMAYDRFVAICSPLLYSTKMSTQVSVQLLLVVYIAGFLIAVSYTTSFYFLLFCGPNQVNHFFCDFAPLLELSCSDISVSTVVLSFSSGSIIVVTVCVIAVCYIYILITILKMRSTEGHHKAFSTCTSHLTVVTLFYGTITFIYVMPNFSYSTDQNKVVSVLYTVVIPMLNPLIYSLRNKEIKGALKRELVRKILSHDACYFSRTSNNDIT
Procedure, shortened: as §1

[12] = target: T12, OR5P3 (Homo sapiens) (UniProt Q8WZ94)
T12 sequence (whole entry): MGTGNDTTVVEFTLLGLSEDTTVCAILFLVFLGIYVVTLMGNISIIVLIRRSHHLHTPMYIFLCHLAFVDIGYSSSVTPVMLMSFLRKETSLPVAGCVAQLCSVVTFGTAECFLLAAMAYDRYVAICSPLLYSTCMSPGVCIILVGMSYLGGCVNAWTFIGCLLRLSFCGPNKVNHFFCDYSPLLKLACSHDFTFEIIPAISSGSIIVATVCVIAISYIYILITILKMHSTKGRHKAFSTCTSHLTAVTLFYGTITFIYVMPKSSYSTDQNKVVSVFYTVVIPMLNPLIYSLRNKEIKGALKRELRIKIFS
Procedure, shortened: as §1

[13] = target: T13, OR5T1 (Homo sapiens) (UniProt Q8NG75)
T13 sequence (whole entry): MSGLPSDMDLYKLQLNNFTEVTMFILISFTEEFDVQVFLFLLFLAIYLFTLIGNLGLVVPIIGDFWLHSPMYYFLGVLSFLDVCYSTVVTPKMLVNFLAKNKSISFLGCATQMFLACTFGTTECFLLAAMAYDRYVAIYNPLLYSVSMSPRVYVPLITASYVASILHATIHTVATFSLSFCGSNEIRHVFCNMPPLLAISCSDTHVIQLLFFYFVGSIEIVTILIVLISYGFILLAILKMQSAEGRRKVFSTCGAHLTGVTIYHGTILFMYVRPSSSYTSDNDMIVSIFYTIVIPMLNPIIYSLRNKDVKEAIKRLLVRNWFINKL
Procedure, shortened: as §1

[14] = target: T14, OR5T2 (Homo sapiens) (UniProt Q8NGG2)
T14 sequence (whole entry): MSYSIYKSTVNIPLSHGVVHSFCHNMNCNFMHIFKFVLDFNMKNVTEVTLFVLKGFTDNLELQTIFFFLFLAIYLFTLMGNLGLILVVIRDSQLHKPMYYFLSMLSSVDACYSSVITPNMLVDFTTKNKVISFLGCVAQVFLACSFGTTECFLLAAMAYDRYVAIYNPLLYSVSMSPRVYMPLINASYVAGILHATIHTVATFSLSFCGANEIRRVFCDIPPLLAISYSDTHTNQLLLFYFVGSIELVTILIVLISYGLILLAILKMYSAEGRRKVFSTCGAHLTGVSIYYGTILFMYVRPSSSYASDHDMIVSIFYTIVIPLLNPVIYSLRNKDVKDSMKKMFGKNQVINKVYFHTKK
Procedure, shortened: as §1

[15] = tested on: T15, OR5M1 T295R M301I
T15 sequence (whole entry): T5 sequence (whole entry) with T295R, M301I
Procedure, shortened: as §1

[16] = tested on: T16, OR5M3 N3Y A156T
T16 sequence (whole entry): T8 sequence (whole entry) with N3Y, A156T
Procedure, shortened: as §1

[17] = tested on: T17, OR5MA L2F C311H
T17 sequence (whole entry): T6 sequence (whole entry) with L2F, C311H
Procedure, shortened: as §1

[18] = tested on: T18, OR5MA L2F Q54H C311H
T18 sequence (whole entry): T6 sequence (whole entry) with L2F, Q54H, C311H
Procedure, shortened: as §1

[19] = tested on: T19, OR5P3 L301R
T19 sequence (whole entry): T12 sequence (whole entry) with L301R
Procedure, shortened: as §1

[20] = tested on: T20, OR5R1 C122R S128G F184L
T20 sequence (whole entry): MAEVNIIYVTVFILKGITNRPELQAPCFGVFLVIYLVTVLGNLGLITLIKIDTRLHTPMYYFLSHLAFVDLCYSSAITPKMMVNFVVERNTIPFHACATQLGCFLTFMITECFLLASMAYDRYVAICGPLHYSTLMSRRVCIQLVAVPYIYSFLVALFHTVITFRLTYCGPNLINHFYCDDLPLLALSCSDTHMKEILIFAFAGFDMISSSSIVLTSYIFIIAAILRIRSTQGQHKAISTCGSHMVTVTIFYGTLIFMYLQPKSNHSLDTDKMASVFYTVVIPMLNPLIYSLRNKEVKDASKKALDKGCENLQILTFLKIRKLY
Procedure, shortened: as §1

| SMILES | odorant receptor agonist call [1] | odorant receptor agonist call [2] | odorant receptor agonist call [3] | odorant receptor agonist call [4] | odorant receptor agonist call [5] | odorant receptor agonist call [6] | odorant receptor agonist call [7] | odorant receptor agonist call [8] | odorant receptor agonist call [9] | odorant receptor agonist call [10] | odorant receptor agonist call [11] | odorant receptor agonist call [12] | odorant receptor agonist call [13] | odorant receptor agonist call [14] | odorant receptor agonist call [15] | odorant receptor agonist call [16] | odorant receptor agonist call [17] | odorant receptor agonist call [18] | odorant receptor agonist call [19] | odorant receptor agonist call [20] |
| --- | --- | --- | --- | --- | --- | --- | --- | --- | --- | --- | --- | --- | --- | --- | --- | --- | --- | --- | --- | --- |
| CCCCC(S)C(C)CO (centres undefined) | inactive | inactive | inactive | inactive | inactive | inactive | active | inactive | inactive | inactive | inactive | inactive | inactive | inactive |  |  |  |  |  |  |
| Cc1cnc(C)cn1 | inactive | inactive |  |  |  |  |  |  |  |  |  |  |  |  |  |  |  |  |  |  |
| Cc1cnc(C)c(C)n1 | inactive | inactive | inactive | inactive | inactive | inactive | inactive | inactive | inactive | inactive | inactive | inactive | inactive | inactive | inactive | inactive | inactive | inactive | inactive | inactive |
| CC1CCCCCCCCCCCCC(=O)C1 (centres undefined) | inactive | inactive | inactive |  | inactive | inactive | inactive | inactive | inactive | inactive | inactive | inactive | inactive | inactive |  |  |  |  |  |  |
